Converted amounts (≈) assume the structure as drawn. The source made the active and inactive calls. No cut-off for these calls is given here.
Key:
[1] = Lipophilicity, log P of the compound; type: physicochemical; conditions: octanol/water
In short: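 log P calculated with ACD algorithm and database statistics; not measured experimentally.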

[2] = system: Mycobacterium tuberculosis; assay: Antimycobacterial activity against Mycobacterium tuberculosis H37Rv at 6.25 ug/ml by broth microdilution assay; type: functional
In short: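 Single-concentration screen at 6.25 µg/mL against M. tuberculosis H37Rv (ATCC 27294), broth microdilution in BACTEC 12B medium. Read-out is % growth inhibition versus controls. At least 90% inhibition counted as active.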

[3] = system: Mus musculus; assay: Neurotoxicity in mouse at 100 mg/kg after 0.5 hrs; type: toxicity, organism-based; design: dose 100 mg/kg; conditions: in vivo
In short: (§1)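 Mice dosed intraperitoneally at 30, 100 and 300 mg/kg; 1a and 1b given as hydrochloride salts. Observed 0.5 and 4 h after dosing. Value is number of animals showing neurological deficit over number dosed. Deaths also recorded.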

[4] = system: Mus musculus; assay: Neurotoxicity in mouse at 300 mg/kg after 0.5 hrs; type: toxicity, organism-based; design: dose 300 mg/kg; conditions: in vivo; in short: as §1
[5] = system: Mus musculus; assay: Neurotoxicity in mouse at 100 mg/kg after 4 hrs; type: toxicity, organism-based; design: dose 100 mg/kg; conditions: in vivo; in short: as §1
[6] = system: Mus musculus; assay: Neurotoxicity in mouse at 300 mg/kg after 4 hrs; type: toxicity, organism-based; design: dose 300 mg/kg; conditions: in vivo; in short: as §1
[7] = system: Rattus norvegicus; assay: Neurotoxicity in rat at 50 mg/kg, po after 1 hr; type: toxicity, organism-based; design: dose 50 mg/kg, route oral; conditions: in vivo
In short: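 Rats dosed orally at 30 or 50 mg/kg and examined for neurotoxicity 0.25, 0.5, 1, 2 and 4 h after dosing. Four animals per group, with three rats at one 0.5 h time point.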

[8] = system: Mycobacterium tuberculosis; assay: Antimycobacterial activity against Mycobacterium tuberculosis H37Rv at 12.5 ug/ml by broth microdilution assay; type: functional
In short: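 Primary screen against M. tuberculosis H37Rv (ATCC 27294) at a single concentration of 12.5 µg/mL in BACTEC 12B medium by broth microdilution. Growth inhibition expressed as % relative to controls. Hydrochloride salt used where applicable.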

[9] = system: Mycobacterium tuberculosis; assay: Antimycobacterial activity against Mycobacterium tuberculosis H37Rv by broth microdilution assay; type: functional
In short: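 M. tuberculosis H37Rv (ATCC 27294) grown in BACTEC 12B medium, broth microdilution. MIC taken as the lowest concentration giving a 90% reduction in fluorescence relative to controls. Rifampin served as reference drug.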

[10] = system: Liver; assay: Stimulation of respiration in rat liver mitochondria assessed as effect on swelling at 5 uM; type: functional
In short: (§2)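 Rat liver mitochondria isolated by differential centrifugation (respiratory control ratio 5–7). Swelling of fresh mitochondria followed at 30 °C in 125 mM sucrose, 65 mM KCl, 10 mM Hepes, 5 mM potassium phosphate, 1 mM MgCl2, pH 7.2, with 5 mM succinate. Compounds tested at 5, 10 and 100 μM; DMSO solvent control.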

[11] = system: Liver; assay: Stimulation of respiration in rat liver mitochondria assessed as effect on swelling at 10 uM; type: functional; in short: as §2
[12] = system: Liver; assay: Stimulation of respiration in rat liver mitochondria assessed as effect on swelling at 100 uM; type: functional; in short: as §2

| Compound | logP [1] | inhibition at 6.25 µg/mL [2] | logP ([1]; read-out: logP) | Activity [3] | Activity [4] | Activity [5] | Activity [6] | Activity [7] | inhibition at 12.5 µg/mL [8] | MIC [9] | Activity [10] | Activity [11] | Activity [12] |
| --- | --- | --- | --- | --- | --- | --- | --- | --- | --- | --- | --- | --- | --- |
| CCN(CC)CCOc1ccc(C(=O)N2C/C(=C\c3ccc([N+](=O)[O-])cc3)C(=O)/C(=C/c3ccc([N+](=O)[O-])cc3)C2)cc1.Cl | 6.5 | 34% |  |  |  |  |  |  |  |  |  |  |  |
| CC[N+](C)(CC)CCOc1ccc(C(=O)N2C/C(=C\c3ccccc3)C(=O)/C(=C/c3ccccc3)C2)cc1.[I-] |  | 0% | 2.2 | Toxic | Toxic | Toxic | Toxic |  |  |  |  |  |  |
| CCN(CC)CCOc1ccc(C(=O)N2C/C(=C\c3ccccc3)C(=O)/C(=C/c3ccccc3)C2)cc1.Cl | 7 | 99% |  |  |  | Non-toxic | Non-toxic | Non-toxic |  |  |  |  |  |
| O=C1/C(=C/c2ccc([N+](=O)[O-])cc2)CNC/C1=C\c1ccc([N+](=O)[O-])cc1 | 5.3 |  |  | Non-toxic | Non-toxic | Non-toxic | Non-toxic |  | 100% | 0.2 µg/mL (≈ 0.547 µM) | inactive | inactive | inactive |
| CCN(CC)CCOc1ccc(C(=O)O)cc1.Cl |  | 12% | 2.9 | Non-toxic | Non-toxic | Non-toxic | Non-toxic |  |  |  |  |  |  |
| Cc1ccc(/C=C2\CN(C(=O)c3ccc(OCCN(C)C)cc3)C/C(=C\c3ccc(C)cc3)C2=O)cc1.Cl | 6.8 | 100% |  |  | Non-toxic | Non-toxic | Non-toxic |  |  | 3.13 µg/mL |  |  |  |
| CCN(CC)CCOc1ccc(C(=O)N2C/C(=C\c3ccc(C)cc3)C(=O)/C(=C/c3ccc(C)cc3)C2)cc1.Cl | 7.9 | 100% |  | Non-toxic | Non-toxic | Non-toxic | Non-toxic |  |  | 3.13 µg/mL |  |  |  |
| CC[N+](C)(CC)CCOc1ccc(C(=O)N2C/C(=C\c3ccc(C)cc3)C(=O)/C(=C/c3ccc(C)cc3)C2)cc1.[I-] |  | 81% | 3.1 | Non-toxic |  | Non-toxic | Toxic |  |  |  |  |  |  |
| Cl.O=C1/C(=C/c2ccc(Cl)cc2)CN(C(=O)c2ccc(OCCN3CCCCC3)cc2)C/C1=C\c1ccc(Cl)cc1 | 8.1 | 86% |  |  |  |  |  |  |  |  |  |  |  |
| CCN(CC)CCOc1ccc(C(=O)N2C/C(=C\c3ccc(Cl)cc3)C(=O)/C(=C/c3ccc(Cl)cc3)C2)cc1.Cl | 8 | 37% |  | Non-toxic | Non-toxic | Non-toxic | Non-toxic |  |  |  |  |  |  |
| Cc1ccc(/C=C2\CN(C(=O)c3ccc(OCCN4CCCCC4)cc3)C/C(=C\c3ccc(C)cc3)C2=O)cc1.Cl | 8 | 100% |  |  | Non-toxic | Non-toxic | Non-toxic |  |  | 3.13 µg/mL |  |  |  |
| CN(C)CCOc1ccc(C(=O)N2C/C(=C\c3ccc(Cl)cc3)C(=O)/C(=C/c3ccc(Cl)cc3)C2)cc1.Cl | 7 | 100% |  | Non-toxic | Non-toxic | Non-toxic | Non-toxic |  |  | 1.56 µg/mL |  |  |  |
| COc1ccc(C(=O)N2C/C(=C\c3ccc(Cl)cc3)C(=O)/C(=C/c3ccc(Cl)cc3)C2)cc1 |  | 47% | 6 |  | Non-toxic | Non-toxic | Non-toxic |  |  |  |  |  |  |
| O=C1/C(=C/c2ccccc2)CN(C(=O)c2ccccc2)C/C1=C\c1ccccc1 |  | 0% | 5.5 |  |  |  |  |  |  |  |  |  |  |

From ChEMBL document CHEMBL1157157, “N-Aroyl-3,5-bis(benzylidene)-4-piperidones: a novel class of antimycobacterial agents” (Bioorg Med Chem, 2008)
